Test results taken from PubChem BioAssay AID504405 (Broad Institute, 2011).
Records with an inconclusive call do not appear. Activity calls are given as the source filed them.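 How the source made its calls: active means fitted curve crosses 10% of positive-control caspase signal within tested doses in every repeat test; inconclusive means repeat tests disagree, or any test inconclusive; inactive means the rest.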

Tested on: not listed separately
Assay: non-primed MEF caspase induction – cell-based, wild-type MEF, CaspaseGlo luminescence, dry powder, set 3, counter-screen for A1 inhibitor project, dose response (AID 504405)
Conditions: wild-type MEF caspase activation, CaspaseGlo luminescence, 3 h; at 35 µM (top of the series)
Method in brief: (§1)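 System: Unprimed wild-type MEF cells | Medium: RPMI-1640 plus 10% FBS | Times: 3 h compound at 37 °C, 1 h CaspaseGlo at RT | Technique: CaspaseGlo luminescence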
In the case of `COc1nc2ccccc2c(Sc2ccc(C)cc2)c1[N+](=O)[O-]`, the caspase activation is reported as 0.723% (inactive).
In the case of `Cc1ccc(S(=O)(=O)c2c([N+](=O)[O-])c(=O)n(C)c3ccccc23)cc1`, the caspase activation is reported as -0.89% (inactive).
In the case of `O=C(COc1ccc(Cl)cc1Cl)NNc1nc(N2CCOCC2)nc(N2CCOCC2)n1`, the caspase activation is reported as -0.598% (inactive).
For `Cn1c(=O)c([N+](=O)[O-])c(S(C)(=O)=O)c2ccccc21`, the caspase activation was -0.856% (inactive).
In the case of `COc1ccc(N2CCN(c3nc(NCCc4ccc(OC)c(OC)c4)nc(N4CCOCC4)n3)CC2)cc1`, the caspase activation is reported as 0.165% (inactive).
For `Cn1c(=O)c(Sc2ccccn2)c(Sc2ccccn2)c2ccccc21`, the caspase activation was 0.793% (inactive).
With `COc1ccc(CCNc2nc(N3CCCC3)nc(N3CCCC3)n2)cc1OC` the caspase activation was -0.327% (inactive).
In the case of `O=c1[nH]c2ccccc2c(O)c1[N+](=O)[O-]`, the caspase activation is reported as 0.522% (inactive).
With `Cc1ccc(Sc2c(Sc3ccc(C)cc3)c3ccccc3n(Cc3ccccc3)c2=O)cc1` the caspase activation was 0.126% (inactive).
In the case of `COc1c([N+](=O)[O-])c(=O)n(C)c2ccccc12`, the caspase activation is reported as 0.426% (inactive).
With `COc1ccc(CCNc2nc(N3CCOCC3)nc(N3CCOCC3)n2)cc1OC` the caspase activation was 0.145% (inactive).
In the case of `CCn1c(=O)c(Sc2ccc(C)cc2)c(Sc2ccc(C)cc2)c2ccccc21`, the caspase activation is reported as 0.52% (inactive).
For `Cc1ccc(Sc2c(Sc3ccc(C)cc3)c3ccccc3n(C)c2=O)cc1`, the caspase activation was 0.922% (inactive).
For `COCCn1c(=O)c([N+](=O)[O-])c(Cl)c2ccccc21`, the caspase activation was -0.545% (inactive).
In the case of `C/C(=N\Nc1nc(N2CCCCC2)nc(N2CCCCC2)n1)c1ccc(F)cc1`, the caspase activation is reported as 0.38% (inactive).
With `COc1nc2ccccc2c(Cl)c1[N+](=O)[O-]` the caspase activation was 6.45% (inactive).
For `Cc1ccc(Sc2c([N+](=O)[O-])c(=O)n(C)c3ccccc23)cc1`, the caspase activation was 5.89% (inactive).
For `CCn1c(=O)c([N+](=O)[O-])c(Sc2ccc(C)cc2)c2ccccc21`, the caspase activation was 0.226% (inactive).
In the case of `COCCn1c(=O)c(Sc2ccc(C)cc2)c(Sc2ccc(C)cc2)c2ccccc21`, the caspase activation is reported as 0.603% (inactive).

Tested on: wild-type MEF caspase activation, CaspaseGlo luminescence, 3 h
Assay: as above
Conditions: not given
Method in brief: as §1
With `O=c1c([N+](=O)[O-])c(Cl)c2ccccc2n1Cc1ccccc1` the AC10 was 11.8 µM.
